# Activity calls are given as the source filed them. The calls are words filed in the database; no cut-off is given here.
# Columns and labels:
# Brassica napus [1] = experiment: Stress inducing elicitor activity in Brassica napus cv. Wester assessed as induction of phytoalexins production; format: functional, organism-based
# Method in brief: (§1)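 Test solutions applied to leaves of whole plants. Plants were grown in a growth chamber at 24 ± 2 °C on a 16 h light / 8 h dark cycle. Treated plants were incubated in a growth cabinet. Control leaves received MeOH/H2O (1:1). Elicitation was scored by HPLC-DAD of leaf extracts as phytoalexins absent from control plants. Assays were run in triplicate, at least twice.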
# Brassica juncea [2] = experiment: Stress inducing elicitor activity in Brassica juncea cv. Cutlass assessed as induction of phytoalexins production; format: functional, organism-based; method in brief: as §1
# Brassica juncea [3] = experiment: Stress inducing elicitor activity in Brassica juncea cv. Cutlass; format: functional, organism-based; method in brief: as §1
# Brassica napus [4] = experiment: Stress inducing elicitor activity in Brassica napus cv. Wester; format: functional, organism-based; method in brief: as §1
# Brassica juncea [5] = experiment: Induction necrosis on leaves of Brassica juncea cv. Cutlass at 0.5 mM; format: functional, organism-based
# Brassica napus [6] = experiment: Induction necrosis on leaves of Brassica napus cv. Wester at 0.5 mM; format: functional, organism-based
# Brassica napus [7] = experiment: Stress inducing elicitor activity in Brassica napus cv. Wester assessed as increase in indolyl-3-acetonitrile levels relative to control; format: functional
# Method in brief: (§2)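 Test solutions applied to leaves of whole plants (B. juncea cv. Cutlass, B. napus cv. Westar) grown in a growth chamber at 24 ± 2 °C with 16 h light / 8 h dark; plants then incubated in a growth cabinet. Leaf extracts analysed by HPLC-DAD for phytoalexins and indolyl stress metabolites against controls treated with MeOH/H2O (1:1). Run in triplicate, at least twice.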
# Brassica juncea [8] = experiment: Stress inducing elicitor activity in Brassica juncea cv. Cutlass as induction of spirobrassinin production at 1 mM; format: functional, organism-based; method in brief: as §1
# Brassica napus [9] = experiment: Stress inducing elicitor activity in Brassica napus cv. Wester assessed as induction of spirobrassinin production at 1 mM; format: functional, organism-based; method in brief: as §2
# Brassica juncea [10] = experiment: Stress inducing elicitor activity in Brassica juncea cv. Cutlass assessed as increase in 1-methoxyindolyl-3-acetonitrile levels relative to control; format: functional; method in brief: as §2
# Brassica napus [11] = experiment: Stress inducing elicitor activity in Brassica napus cv. Wester assessed as increase in 1-methoxyindolyl-3-acetonitrile levels relative to control; format: functional; method in brief: as §2
# Brassica juncea [12] = experiment: Stress inducing elicitor activity in Brassica juncea cv. Cutlass assessed as increase in indolyl-3-acetonitrile levels relative to control; format: functional; method in brief: as §2
# Brassica juncea [13] = experiment: Stress inducing elicitor activity in Brassica juncea cv. Cutlass assessed as induction of rutalexin production at 1 mM; format: functional, organism-based; method in brief: as §2
# Brassica napus [14] = experiment: Stress inducing elicitor activity in Brassica napus cv. Wester assessed as induction of spirobrassinin production at 0.5 mM; format: functional, organism-based; method in brief: as §2
# Brassica juncea [15] = experiment: Stress inducing elicitor activity in Brassica juncea cv. Cutlass assessed as induction of spirobrassinin production at 0.5 mM; format: functional, organism-based; method in brief: as §2
# Brassica juncea [16] = experiment: Stress inducing elicitor activity in Brassica juncea cv. Cutlass assessed as induction of rutalexin production at 0.5 mM; format: functional, organism-based; method in brief: as §2
# Brassica juncea [17] = experiment: Stress inducing elicitor activity in Brassica juncea cv. Cutlass assessed as induction of cyclobrassinin production at 1 mM; format: functional, organism-based; method in brief: as §2
# Brassica juncea [18] = experiment: Stress inducing elicitor activity in Brassica juncea cv. Cutlass assessed as induction of spirobrassinin production at 1 mM; format: functional, organism-based; method in brief: as §2
# Brassica juncea [19] = experiment: Stress inducing elicitor activity in Brassica juncea cv. Cutlass assessed as induction of brassilexin production at 0.5 mM; format: functional, organism-based; method in brief: as §2
# Brassica juncea [20] = experiment: Stress inducing elicitor activity in Brassica juncea cv. Cutlass assessed as induction of brassilexin production at 1 mM; format: functional, organism-based; method in brief: as §2
# Brassica juncea [21] = experiment: Stress inducing elicitor activity in Brassica juncea cv. Cutlass assessed as induction of cyclobrassinin production at 0.5 mM; format: functional, organism-based; method in brief: as §2
structure (smiles),measurement,setting,value
C/C=C1/NC(=O)[C@H](C(C)C)NC(=O)[C@@H](CC(C)C)NC(=O)[C@H](CC(C)C)OC(=O)[C@H](Cc2ccccc2)OC1=O,Activity,Brassica napus [1],inactive
same,Activity,Brassica juncea [2],inactive
CC(=O)O[C@H]1[C@]2(O)C[C@]34SSSS[C@](CO)(C(=O)N3[C@@H]2C[C@]12O[C@H](C)C(C)(C)C2=O)N(C)C4=O,Activity,Brassica juncea [3],inactive
same,Activity,Brassica napus [4],inactive
CC(=O)O[C@H]1[C@]2(O)C[C@]34SSS[C@](CO)(C(=O)N3[C@@H]2C[C@]12O[C@H](C)C(C)(C)C2=O)N(C)C4=O,Activity,Brassica juncea [3],inactive
same,Activity,Brassica napus [4],inactive
CC(=O)O[C@H]1[C@]2(O)C[C@]34S[C@](CO)(C(=O)N3[C@@H]2C[C@]12O[C@H](C)C(C)(C)C2=O)N(C)C4=O,Activity,Brassica juncea [3],inactive
same,Activity,Brassica juncea [5],Active
same,Activity,Brassica napus [4],inactive
same,Activity,Brassica napus [6],Active
CC(C)=CCOc1ccc(C[C@@H]2NC(=O)[C@H](CO)NC2=O)cc1,Activity,Brassica napus [1],inactive
same,Activity,Brassica juncea [2],inactive
C[C@H]1O[C@]2(C[C@H]3N4C(=O)[C@@]5(CO)SS[C@]4(C[C@@]3(O)[C@@H]2O)C(=O)N5C)C(=O)C1(C)C [DEACETYLSIRODESMIN PL],fold change (FC),Brassica napus [7],8
same,Activity,Brassica juncea [8],Active
same,Activity,Brassica napus [9],Active
same,fold change (FC),Brassica juncea [10],8
same,fold change (FC),Brassica napus [11],8
same,Activity,Brassica juncea [5],Active
same,Activity,Brassica napus [6],Active
same,fold change (FC),Brassica juncea [12],8
CC(=O)O[C@H]1[C@]2(O)C[C@]34SS[C@](CO)(C(=O)N3[C@@H]2C[C@]12O[C@H](C)C(C)(C)C2=O)N(C)C4=O [SIRODESMIN PL],fold change (FC),Brassica napus [7],8
same,Activity,Brassica juncea [13],Active
same,Activity,Brassica napus [14],Active
same,Activity,Brassica juncea [15],Active
same,Activity,Brassica juncea [16],Active
same,Activity,Brassica juncea [17],Active
same,Activity,Brassica napus [9],Active
same,Activity,Brassica juncea [18],Active
same,fold change (FC),Brassica juncea [10],8
same,fold change (FC),Brassica napus [11],8
same,Activity,Brassica juncea [5],Active
same,Activity,Brassica napus [6],Active
same,fold change (FC),Brassica juncea [12],8
same,Activity,Brassica juncea [19],Active
same,Activity,Brassica juncea [20],Active
same,Activity,Brassica juncea [21],Active
